DENV2 CPE rescue – inhibitors of DENV2 cytopathic effect, primary screen, cell-based, plate reader, single concentration. DENV2-infected cells, cytopathic effect rescue. CPE inhibition, % at 9.99 µM. hit rate 1.7% among 350,000; in the data active means CPE inhibition above about 20%, passing the limit was not always enough; inconclusive means no clear call, values can overlap the other calls; tested in BHK-21 cells;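 further: 0% = median of neutral control wells and 100% = median of positive control wells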
C2C12 statin – suppressors of statin myotoxicity in C2C12 myotubes, primary screen, cell-based, single point, plate reader | C2C12 myotubes + simvastatin, ATP luminescence, 48 h; scaled: DMSO 0, geranylgeraniol control 100 | rescue of ATP level, % at 7.49 µM | hit rate 0.78% among 330,000;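 active means mean ATP rescue above about 67%, or every replicate alone reaching that limit, limit read from the data, passing the limit was not always enough; inconclusive means no clear call, values can overlap the other calls; inactive means mean under the limit and some replicate under it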;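 further: myotubes were challenged with 10 µM simvastatin during compound exposure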
E-sel inducer – E-selectin induction in HUVECs, primary screen, imaging, HUVEC, immunofluorescence imaging, single point | P16581 | normalized: neutral wells 0, TNF-alpha wells 100 | activation, % at 7.58 µM | hit rate 0.37% among 260,000;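 active means mean E-selectin-positive cell signal at least 10% of the positive control, reached in at least 60% of replicates, without over 20% cell loss; inconclusive means no rule given, readout overlaps actives, possibly toxicity-flagged; inactive means the rest, including those meeting only one limit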
Target sequence (P16581 whole entry, looked up): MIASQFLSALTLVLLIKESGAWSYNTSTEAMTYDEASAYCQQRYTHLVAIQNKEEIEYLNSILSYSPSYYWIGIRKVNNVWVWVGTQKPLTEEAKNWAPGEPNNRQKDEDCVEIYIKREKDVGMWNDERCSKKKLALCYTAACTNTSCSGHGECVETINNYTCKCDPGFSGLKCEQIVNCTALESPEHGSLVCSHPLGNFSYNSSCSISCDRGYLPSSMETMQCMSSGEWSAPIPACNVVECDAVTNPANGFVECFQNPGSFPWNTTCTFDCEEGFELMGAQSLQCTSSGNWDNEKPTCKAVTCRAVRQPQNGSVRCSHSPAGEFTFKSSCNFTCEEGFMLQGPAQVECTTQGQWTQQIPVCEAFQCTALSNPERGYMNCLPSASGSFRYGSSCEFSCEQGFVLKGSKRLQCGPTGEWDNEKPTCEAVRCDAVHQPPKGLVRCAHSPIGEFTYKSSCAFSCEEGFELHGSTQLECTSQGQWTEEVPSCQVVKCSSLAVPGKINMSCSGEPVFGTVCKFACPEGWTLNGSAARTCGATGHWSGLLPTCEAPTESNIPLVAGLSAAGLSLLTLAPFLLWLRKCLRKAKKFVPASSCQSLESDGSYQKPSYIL
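Read-out basis: % PE-positive cells; Test system: HUVEC primary endothelial cells; Technique: immunofluorescence imaging; Dosing: single-point compound dose.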
* hit, by the source's call; u = inconclusive; x = not tested or not shown. Most compounds without a hit are left out; they make up all but 2.2% or so of the library.

SMILES	DENV2 CPE rescue	C2C12 statin	E-sel inducer
CN(C)c1ccc(/C=C/C=N/Nc2nc(N3CCOCC3)nc(N3CCOCC3)n2)cc1	2	10	63*
C[C@H](CO)N1C[C@H](C)[C@H](CN(C)C(=O)Cc2ccccc2)OCCCC[C@H](C)Oc2ccc(NC(=O)CCC(F)(F)F)cc2C1=O	-1	49	x
COc1cccc(NC(=O)CC2Oc3ccccc3NC2=O)c1 (centres undefined)	0	10	0
O=C(CN1CCOCC1)N1CCCCN2[C@H](CO)[C@H](c3ccc(/C=C/c4ccccc4)cc3)[C@H]2C1	54*	-6	0
COc1ccc2c3c([nH]c2c1)[C@H](CO)NCC31CN(C(=O)C2CC2)C1	5	x	0
CCN(C[C@@H]1N[C@H](CO)[C@H]1c1ccccc1)C(=O)c1ccncc1	26*	-1	0
CCC(=O)N1CCCCN2[C@@H](CO)[C@H](c3ccc(/C=C/c4ccccc4)cc3)[C@@H]2C1	-7	x	-1
CCCn1c(C2CCCN2c2nc(-c3cccc(Br)c3)cs2)nc2cc(Cl)c(Cl)cc21 (centres undefined)	x	117*	0
CCC(=O)N1CC(=O)N2[C@@H](CO)[C@@H](c3ccc(C#Cc4cccc(OC)c4)cc3)[C@@H]2C1	8	x	0
C[C@H](CO)N1C[C@H](C)[C@H](CN(C)C)Oc2ccc(NC(=O)Cc3cn(C)c4ccccc34)cc2C1=O	-2	-5	37*
O=S(=O)(c1cccs1)N1CCCCN2[C@H](C1)[C@H](c1ccc(Br)cc1)[C@@H]2CO	-9	-10	-1
CCOC(=O)C1=C(C)NC(=O)C(C#N)C1c1ccncc1 (centres undefined)	36*	8	x
COc1ccccc1C(=O)NCC(=O)OC(C)C(=O)NC1CCCCC1C (centres undefined)	2	18	-1
C[C@@H]1CN([C@H](C)CO)C(=O)Cc2cc(NC(=O)CCCCCC(=O)Nc3ccccc3N)ccc2O[C@H]1CN(C)Cc1ccc(Oc2ccccc2)cc1	2	104*	12
C[C@@H]1CN([C@@H](C)CO)C(=O)c2cccc(NS(=O)(=O)c3ccc(F)cc3)c2O[C@H]1CN(C)Cc1ccc(C(=O)O)cc1	0	-13	66*
COc1ccc(NC(=O)N2[C@@H]3CNC[C@H]2C3c2ccc(-c3cccc(OC)c3)cc2)cc1 (some centres undefined)	-4	x	0
N=C1/C(=C\c2ccc(-c3cccc(Cl)c3)o2)C(=O)N=C2SC=C(c3ccccc3)N12	67*	x	x
COc1ccc(NC(=O)N(C)C[C@@H]2Oc3ccc(NC(=O)Cn4cnnn4)cc3CC(=O)N([C@@H](C)CO)C[C@H]2C)cc1	-6	-8	x
CCOC(=O)CSc1nc2sc3c(c2c(=O)[nH]1)CC(C)(CC)OC3 (centres undefined)	x	-10	x
Cc1ccc(S(=O)(=O)N(C)C[C@@H]2OCCCC[C@H](C)Oc3ccc(N(C)C)cc3C(=O)N([C@@H](C)CO)C[C@@H]2C)cc1	-10	26	0
O=C(Nc1ccc2oc(=O)ccc2c1)c1ccc(-c2cccc(Cl)c2)o1	0	x	0
CCCC[C@@H](O)C1=C(C)Cn2c(=O)n(-c3ccccc3)c(=O)n2[C@H]1CO	-7	x	x
COc1ccccc1S(=O)(=O)N[C@H]1CC[C@H](CC(=O)N2CCCCC2)O[C@H]1CO	3	4	0
CNC[C@H]1OCCCC[C@@H](C)Oc2ccc(NC(=O)Nc3cccc4ccccc34)cc2C(=O)N([C@@H](C)CO)C[C@H]1C	u	13	2
COc1ccc2c3c([nH]c2c1)[C@@H](CO)N(C(=O)c1cccnc1)CC31CCN(C(=O)Nc2cccc(F)c2)CC1	7	x	0
SMILES	DENV2 CPE rescue	C2C12 statin	E-sel inducer
COc1ccc(CC(N)c2csc(NC(=O)c3ccc(OC)cc3)n2)cc1 (centres undefined)	37*	-12	0
COCC(=O)N1[C@H](CO)[C@H](c2ccccc2)C12CN(C(=O)Nc1ccccc1F)C2	36*	x	0
Cc1ccc(S(=O)(=O)N(C)C[C@H]2OCCCC[C@H](C)Oc3ccc(NC(=O)NC(C)C)cc3C(=O)N([C@H](C)CO)C[C@@H]2C)cc1	0	x	0
CCCC(=O)OC[C@H]1CN(C2CCCC2)S(=O)(=O)c2c(F)cccc2O1	49*	x	0
CCNC(=O)C[C@@H]1CC[C@@H]2[C@H](COc3ccc(NC(=O)c4cscn4)cc3C(=O)N2C)O1	24*	-16	0
CN(C)S(=O)(=O)N1CCC(Oc2ccc(C(=O)N3CCCCCCC3)cc2)CC1	45*	-5	-1
Cc1noc(C)c1NC(=O)N(C)C[C@H]1OCCCC[C@@H](C)Oc2ccc(NC(=O)Nc3cccc4ccccc34)cc2C(=O)N([C@@H](C)CO)C[C@H]1C	-3	x	0
COc1cc(/C=C/C(=O)/C=C(O)/C=C/c2ccc(O)c(OC)c2)ccc1O	x	140*	0
CCC(Oc1cccc(C)c1)C(=O)Nc1ccccc1C(=O)N1CCOCC1 (centres undefined)	6	1	0
C[C@@H]1CN([C@@H](C)CO)C(=O)c2cc(NC(=O)CCC(F)(F)F)ccc2O[C@@H]1CN(C)S(=O)(=O)c1cn(C)cn1	4	-8	-12
Cn1c(CN2CCOCC2)nnc1SCC(N)=O	x	3	x
C[C@H](CO)N1C[C@H](C)[C@@H](CN(C)C(=O)C2CCCCC2)Oc2ncc(C#CC3CCCC3)cc2C1=O	-5	48	0
N#Cc1cccc(-c2ccc3c(c2)[C@@H]2[C@@H](CCN2Cc2ccncc2)[C@@H](CO)N3)c1	-9	-53	22
CC(=O)c1ccc(N2CCN(c3ccnc4cc(Cl)ccc34)CC2)cc1	9	x	40*
CC(C)NC(=O)Nc1ccc2c(c1)C(=O)N([C@@H](C)CO)C[C@H](C)[C@@H](CN(C)C(=O)Nc1ccc3c(c1)OCO3)O2	21*	-1	0
Cc1ccc(NC(=O)c2cc3ccccc3cc2O)cc1	5	-18	x
COc1cc(/C=N/NC(=O)c2nc(-c3ccccc3)n(-c3ccccc3)n2)ccc1O	x	9	0
Cc1ccc(C)c(NC(=S)N2CCC(C(=O)c3ccc(F)cc3)CC2)c1	21*	-3	0
COc1cccc(NC(=O)N(C)C[C@H]2OCc3ccccc3-c3c(n(C)c4ccccc34)C(=O)N([C@@H](C)CO)C[C@H]2C)c1	0	12	0
C=CCn1c(-c2ccccc2)c[nH]c1=S	x	-13	x
C[C@@H]1CCCCO[C@@H](CN(C)C(=O)Nc2ccc(C(F)(F)F)cc2)[C@H](C)CN([C@H](C)CO)C(=O)c2cc(NC(=O)Cc3ccccc3)ccc2O1	91*	x	0
Cc1noc(C)c1NC(=O)Nc1ccc2c(c1)CC(=O)N([C@@H](C)CO)C[C@@H](C)[C@@H](CN(C)C(=O)Nc1ccccc1)O2	-8	2	0
CN1c2ccc(-c3ccccc3F)cc2[C@H]2[C@H](CCN2S(=O)(=O)c2ccccc2)[C@H]1CO	-5	6	0
C[C@H]1CN([C@@H](C)CO)C(=O)Cc2cc(NS(=O)(=O)c3cn(C)cn3)ccc2O[C@@H]1CN(C)Cc1ccc(C(=O)Nc2ccccc2N)cc1	21*	25	0
O=C(Nc1ccccc1)N1CCN(c2ccccn2)CC1	x	1	x
CCOC(=O)N1CCN(C2CC(=O)N(c3ccc(F)cc3)C2=O)CC1 (centres undefined)	x	-8	x
COc1ccc(CNC(=O)C[C@H]2C(=O)N(Cc3ccc(OC)cc3)C[C@@H]2Cc2ccccc2)cc1	-1	-5	x

From PubChem BioAssay
